Experimental data taken from ChEMBL document CHEMBL3588757, “Structure-based design, synthesis and biological testing of piperazine-linked bis-epipodophyllotoxin etoposide analogs” (Bioorg Med Chem, 2015).

Legend:
[1] = system: UACC-257; experiment: Cytotoxicity against human UACC257 cells assessed as cell growth at 0.05 uM by SRB assay; type: functional; details: read-out: Activity
[2] = system: OVCAR-5; experiment: Cytotoxicity against human OVCAR5 cells assessed as cell growth at 0.5 uM by SRB assay; type: functional; details: read-out: Activity
[3] = system: SW-620; experiment: Cytotoxicity against human SW620 cells assessed as cell growth at 0.05 uM by SRB assay; type: functional; details: read-out: Activity
[4] = system: HCC 2998; experiment: Cytotoxicity against human HCC2998 cells assessed as cell growth at 50 uM by SRB assay; type: functional; details: read-out: Activity
In short: (§1)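 Measured in the NCI-60 human tumour cell line panel using five-dose testing. Growth was recorded at each dose for each cell line, and a GI50 was derived for each line.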

[5] = system: U-251; experiment: Cytotoxicity against human U251 cells assessed as cell growth at 0.05 uM by SRB assay; type: functional; details: read-out: Activity
[6] = system: NCI-H322M; experiment: Cytotoxicity against human NCI-H322M cells assessed as cell growth at 50 uM by SRB assay; type: functional; details: read-out: Activity
[7] = system: MDA-MB-435; experiment: Cytotoxicity against human MDA-MB-435 cells assessed as cell growth at 50 uM by SRB assay; type: functional; details: read-out: Activity
[8] = system: ACHN; experiment: Cytotoxicity against human ACHN cells assessed as cell growth at 5 uM by SRB assay; type: functional; details: read-out: Activity
[9] = system: OVCAR-3; experiment: Cytotoxicity against human OVCAR3 cells assessed as cell growth at 50 uM by SRB assay; type: functional; details: read-out: Activity
[10] = system: HOP-92; experiment: Cytotoxicity against human HOP92 cells by SRB assay; type: functional; in short: as §1
[11] = system: IGROV-1; experiment: Cytotoxicity against human IGROV1 cells assessed as cell growth at 0.005 uM by SRB assay; type: functional; details: read-out: Activity; in short: as §1
[12] = system: TK-10; experiment: Cytotoxicity against human TK10 cells assessed as cell growth at 0.5 uM by SRB assay; type: functional; details: read-out: Activity
[13] = system: MDA-MB-231; experiment: Cytotoxicity against human MDA-MB-231/ATCC cells assessed as cell growth at 5 uM by SRB assay; type: functional; details: read-out: Activity
[14] = system: BT-549; experiment: Cytotoxicity against human BT549 cells assessed as cell growth at 0.005 uM by SRB assay; type: functional; details: read-out: Activity
[15] = system: NCI-H322M; experiment: Cytotoxicity against human NCI-H322M cells assessed as cell growth at 0.05 uM by SRB assay; type: functional; details: read-out: Activity
[16] = system: IGROV-1; experiment: Cytotoxicity against human IGROV1 cells assessed as cell growth at 5 uM by SRB assay; type: functional; details: read-out: Activity
[17] = system: COLO 205; experiment: Cytotoxicity against human COLO205 cells assessed as cell growth at 0.05 uM by SRB assay; type: functional; details: read-out: Activity
[18] = system: OVCAR-8; experiment: Cytotoxicity against human OVCAR8 cells assessed as cell growth at 0.005 uM by SRB assay; type: functional; details: read-out: Activity
[19] = system: BT-549; experiment: Cytotoxicity against human BT549 cells assessed as cell growth at 0.05 uM by SRB assay; type: functional; details: read-out: Activity
[20] = Cytotoxicity against etoposide-resistant human K/VP.5 cells assessed as cell growth inhibition after 72 hrs by MTS assay; type: functional, cell-based; details: K/VP.5, 72 h
In short: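 K/VP.5 cells are a K562-derived subline, 26-fold etoposide-resistant, with decreased topoisomerase IIα mRNA and protein. Cells were grown in suspension in αMEM with 10% fetal calf serum. Drugs were given from DMSO stocks, with final DMSO typically 0.4% or less. Read-out was MTS absorbance after 72 h. Typically nine concentrations were run in duplicate on two days. IC50 came from a four-parameter logistic fit.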

[21] = system: A549; experiment: Cytotoxicity against human A549/ATCC cells by SRB assay; type: functional
[22] = system: A549; experiment: Cytotoxicity against human A549/ATCC cells assessed as cell growth at 5 uM by SRB assay; type: functional; details: read-out: Activity
[23] = system: SNB-19; experiment: Cytotoxicity against human SNB19 cells assessed as cell growth at 50 uM by SRB assay; type: functional; details: read-out: Activity
[24] = system: OVCAR-4; experiment: Cytotoxicity against human OVCAR4 cells assessed as cell growth at 0.005 uM by SRB assay; type: functional; details: read-out: Activity
[25] = system: OVCAR-3; experiment: Cytotoxicity against human OVCAR3 cells by SRB assay; type: functional
In short: (§2)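 NCI-60 panel screen; 5-dose testing giving GI50 per cell line, plus a single 10 µM one-dose test. Method details not given beyond the NCI screen.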

[26] = system: CCRF-CEM; experiment: Cytotoxicity against human CCRF-CEM cells assessed as cell growth at 0.005 uM by SRB assay; type: functional; details: read-out: Activity
[27] = system: HCT-15; experiment: Cytotoxicity against human HCT15 cells assessed as cell growth at 50 uM by SRB assay; type: functional; details: read-out: Activity; in short: as §1
[28] = system: DU-145; experiment: Cytotoxicity against human DU145 cells by SRB assay; type: functional; in short: as §1
[29] = system: NCI-H460; experiment: Cytotoxicity against human NCI-H460 cells by SRB assay; type: functional; in short: as §2
[30] = system: LOX IMVI; experiment: Cytotoxicity against human LOXIMVI cells by SRB assay; type: functional; in short: as §2
[31] = system: ACHN; experiment: Cytotoxicity against human ACHN cells by SRB assay; type: functional
[32] = system: T47D; experiment: Cytotoxicity against human T47D cells assessed as cell growth at 5 uM by SRB assay; type: functional; details: read-out: Activity
[33] = system: HCC 2998; experiment: Cytotoxicity against human HCC2998 cells assessed as cell growth at 0.05 uM by SRB assay; type: functional; details: read-out: Activity; in short: as §1
[34] = system: PC-3; experiment: Cytotoxicity against human PC3 cells assessed as cell growth at 0.05 uM by SRB assay; type: functional; details: read-out: Activity
[35] = system: CAKI-1; experiment: Cytotoxicity against human Caki1 cells assessed as cell growth at 0.05 uM by SRB assay; type: functional; details: read-out: Activity
[36] = system: OVCAR-4; experiment: Cytotoxicity against human OVCAR4 cells assessed as cell growth at 0.5 uM by SRB assay; type: functional; details: read-out: Activity
[37] = system: U-251; experiment: Cytotoxicity against human U251 cells assessed as cell growth at 0.5 uM by SRB assay; type: functional; details: read-out: Activity
[38] = system: SN12C; experiment: Cytotoxicity against human SN12C cells assessed as cell growth at 5 uM by SRB assay; type: functional; details: read-out: Activity
[39] = system: RPMI-8226; experiment: Cytotoxicity against human RPMI8226 cells by SRB assay; type: functional; in short: as §2
[40] = read-out: LC50 (the source's name)
[41] = read-out: pLC50 (the source's name) (converted)

COc1cc([C@@H]2c3cc4c(cc3[C@@H](NC(=O)CN3CCN(CCCCCCCCCCN5CCN(CC(=O)N[C@@H]6c7cc8c(cc7[C@@H](c7cc(OC)c(O)c(OC)c7)[C@H]7C(=O)OC[C@@H]76)OCO8)CC5)CC3)[C@H]3COC(=O)[C@H]23)OCO4)cc(OC)c1O
growth at 0.05 µM [1]: 97% | growth at 0.5 µM [2]: 63% | growth at 0.05 µM [3]: 75% | growth at 50 µM [4]: -100% | growth at 0.05 µM [5]: 69% | growth at 50 µM [6]: -23% | growth at 50 µM [7]: -40% | growth at 5 µM [8]: -77% | growth at 50 µM [9]: -50% | GI50 ([10]; read-out: GI50): 140 nM | CC50 [10, 40]: > 50000 nM | TGI ([10]; read-out: TGI): 2580 nM | GI50 ([10]; read-out: pGI50 (converted)): 141 nM | CC50 [10, 41]: > 50100 nM | TGI ([10]; read-out: pTGI (converted)): 2570 nM | growth at 0.005 µM [11]: 90% | growth at 0.5 µM [12]: 96% | growth at 5 µM [13]: -45% | growth at 0.005 µM [14]: 94% | growth at 0.05 µM [15]: 92% | growth at 5 µM [16]: 9% | growth at 0.05 µM [17]: 90% | growth at 0.005 µM [18]: 101% | growth at 0.05 µM [19]: 87% | IC50 [20]: 114 nM | GI50 ([21]; read-out: GI50): 17.2 nM | CC50 [21, 40]: > 50000 nM | TGI ([21]; read-out: TGI): 883 nM | GI50 ([21]; read-out: pGI50 (converted)): 17.4 nM | CC50 [21, 41]: > 50100 nM | TGI ([21]; read-out: pTGI (converted)): 891 nM | growth at 5 µM [22]: -29% | growth at 50 µM [23]: -92% | growth at 0.005 µM [24]: 98% | GI50 ([25]; read-out: GI50): 1810 nM | CC50 [25, 40]: 49900 nM | TGI ([25]; read-out: TGI): 13800 nM | GI50 ([25]; read-out: pGI50 (converted)): 1820 nM | CC50 [25, 41]: 50100 nM | TGI ([25]; read-out: pTGI (converted)): 13800 nM | growth at 0.005 µM [26]: 97% | growth at 50 µM [27]: -64% | GI50 ([28]; read-out: GI50): 153 nM | CC50 [28, 40]: 14600 nM | TGI ([28]; read-out: TGI): 2890 nM | GI50 ([28]; read-out: pGI50 (converted)): 151 nM | CC50 [28, 41]: 14500 nM | TGI ([28]; read-out: pTGI (converted)): 2880 nM | GI50 ([29]; read-out: GI50): 2660 nM | CC50 [29, 40]: 26900 nM | TGI ([29]; read-out: TGI): 9820 nM | GI50 ([29]; read-out: pGI50 (converted)): 2630 nM | CC50 [29, 41]: 26900 nM | TGI ([29]; read-out: pTGI (converted)): 9770 nM | GI50 ([30]; read-out: GI50): 73.1 nM | GI50 ([30]; read-out: pGI50 (converted)): 72.4 nM | GI50 ([31]; read-out: GI50): 320 nM | CC50 [31, 40]: 2950 nM | TGI ([31]; read-out: TGI): 1110 nM | GI50 ([31]; read-out: pGI50 (converted)): 324 nM | CC50 [31, 41]: 2950 nM | TGI ([31]; read-out: pTGI (converted)): 1120 nM | growth at 5 µM [32]: 16% | growth at 0.05 µM [33]: 83% | growth at 0.05 µM [34]: 89% | growth at 0.05 µM [35]: 89% | growth at 0.5 µM [36]: 77% | growth at 0.5 µM [37]: 51% | growth at 5 µM [38]: 3% | GI50 ([39]; read-out: GI50): 16.3 nM | CC50 [39, 40]: > 50000 nM | TGI ([39]; read-out: TGI): 369 nM | GI50 ([39]; read-out: pGI50 (converted)): 16.2 nM | CC50 [39, 41]: > 50100 nM | TGI ([39]; read-out: pTGI (converted)): 372 nM
